Experimental findings from ChEMBL document CHEMBL4680191, “Discovery of novel akt1 inhibitor induces autophagy associated death in hepatocellular carcinoma cells” (Eur J Med Chem, 2020) are described below.

Activity calls are given as the source filed them. The rule behind the calls is not given here.

By IC50 is commonly meant the point on the concentration scale where inhibition reaches its midpoint.

One experiment has as its system SMMC-7721. Put plainly: Cytotoxicity against human SMMC-7721 cells assessed as reduction in cell viability by MTT assay. It counts as functional, cell-based. Put shortly:
(§1)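 Hepatoma cells were grown in DMEM with 10% FBS and streptomycin, then treated with compounds. Viability was read by MTT.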
A general note: Tetrazolium assays rely on reduction of a dye to a coloured formazan, in cell work by metabolically active cells.

A further experiment is filed under the species Homo sapiens. Put plainly: Inhibition of full length human Akt1 […] mutant assessed as remaining activity at 1 uM using GRPRTSSFAEGKK as substrate incubated for 40 mins by scintillation counting method relative to control. An outline of the steps:
(§2)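 Eurofins KinaseProfiler kinase assay on human Akt1, Akt2 and Akt3. Compounds were tested at 1 µM. Residual kinase activity is reported as % of control.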

Experiment [1] deals with RAC-gamma serine/threonine-protein kinase (Homo sapiens), Q9Y243 [S472D]. Put plainly: Inhibition of full length human Akt3 S472D mutant assessed as remaining activity at 1 uM using GRPRTSSFAEGKK as substrate incubated for 40 mins by scintillation counting method relative to control. Put shortly:
as §2

The subject of a further experiment is Hep 3B2. Put plainly: Cytotoxicity against human Hep3B cells assessed as reduction in cell viability by MTT assay. It counts as functional, cell-based. Put shortly:
as §1

For experiment [2], the system named is Huh-7. As to the kind of experiment: Cytotoxicity against human Huh-7 cells assessed as reduction in cell viability by MTT assay. It counts as functional, cell-based. Put shortly:
as §1

Experiment [3] addresses cAMP-dependent protein kinase catalytic subunit alpha (Homo sapiens) (UniProt P17612). As to the kind of experiment: Inhibition of full length human PKAcalpha assessed as remaining activity at 1 uM using LRRASLG as substrate incubated for 40 mins by scintillation counting method relative to control. Put shortly:
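Run as an outsourced KinaseProfiler service, with human PKA and Akt1, Akt2 and Akt3 in the same panel. Each compound was tested at a single 1 µM concentration, and the result is reported as kinase activity remaining, as a percentage of control.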

Experiment [4] is described as follows: Inhibition of full length human Akt1 […] mutant using GRPRTSSFAEGKK as substrate incubated for 40 mins by scintillation counting method. An outline of the steps:
(§3)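 Eurofins KinaseProfiler enzymatic assay on human Akt isoforms. IC50 values are the mean of at least three independent replicates ± standard deviation.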

The subject of the next experiment is HepG2. As to the kind of experiment: Cytotoxicity against human HepG2 cells assessed as reduction in cell viability by MTT assay. The format is functional, cell-based. Put shortly:
as §1

The target in experiment [5] is RAC-gamma serine/threonine-protein kinase (Homo sapiens, UniProt Q9Y243, S472D). Put plainly: Inhibition of full length human Akt3 S472D mutant using GRPRTSSFAEGKK as substrate incubated for 40 mins by scintillation counting method. Put shortly:
as §3

In experiment [6] the test system is RAC-beta serine/threonine-protein kinase (Homo sapiens), P31751 [S474D]. Put plainly: Inhibition of full length human Akt2 S474D mutant assessed as remaining activity at 1 uM using GRPRTSSFAEGKK as substrate incubated for 40 mins by scintillation counting method relative to control. Put shortly: as §2
RAC-beta serine/threonine-protein kinase (Homo sapiens), P31751 [S474D], sequence (P31751 whole entry S474D): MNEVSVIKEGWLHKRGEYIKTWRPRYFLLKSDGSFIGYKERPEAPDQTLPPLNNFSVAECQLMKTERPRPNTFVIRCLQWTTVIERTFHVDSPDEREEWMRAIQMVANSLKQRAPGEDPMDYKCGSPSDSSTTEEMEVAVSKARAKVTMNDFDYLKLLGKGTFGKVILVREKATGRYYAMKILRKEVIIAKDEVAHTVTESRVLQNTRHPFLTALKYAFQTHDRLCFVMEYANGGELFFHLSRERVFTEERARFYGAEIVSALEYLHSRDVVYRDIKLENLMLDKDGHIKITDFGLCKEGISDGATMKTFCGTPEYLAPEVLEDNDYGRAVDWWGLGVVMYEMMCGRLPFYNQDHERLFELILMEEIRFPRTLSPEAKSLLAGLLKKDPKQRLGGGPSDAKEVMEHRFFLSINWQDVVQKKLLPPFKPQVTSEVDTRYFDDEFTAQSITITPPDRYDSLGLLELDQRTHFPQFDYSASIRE
Experiment [7] concerns Huh-7. Put plainly: Induction of autophagy flux arrest in human Huh-7 cells assessed as reduction in LAMP1 by immunofluorescence staining based assay. It counts as functional, cell-based. An outline of the steps:
(§4)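 Huh-7 cells with or without 0.2 µM compound were immunofluorescently co-stained for LC3 (autophagosome) and LAMP1 (lysosome). Co-localization was assessed by fluorescence imaging.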

Experiment [8] concerns Huh-7. Put plainly: Induction of autophagy flux arrest in human Huh-7 cells assessed as reduction in LC3 by immunofluorescence staining based assay. It counts as functional, cell-based. An outline of the steps: as §4

RAC-gamma serine/threonine-protein kinase, sequence (Q9Y243 2-479 S472D limits assumed): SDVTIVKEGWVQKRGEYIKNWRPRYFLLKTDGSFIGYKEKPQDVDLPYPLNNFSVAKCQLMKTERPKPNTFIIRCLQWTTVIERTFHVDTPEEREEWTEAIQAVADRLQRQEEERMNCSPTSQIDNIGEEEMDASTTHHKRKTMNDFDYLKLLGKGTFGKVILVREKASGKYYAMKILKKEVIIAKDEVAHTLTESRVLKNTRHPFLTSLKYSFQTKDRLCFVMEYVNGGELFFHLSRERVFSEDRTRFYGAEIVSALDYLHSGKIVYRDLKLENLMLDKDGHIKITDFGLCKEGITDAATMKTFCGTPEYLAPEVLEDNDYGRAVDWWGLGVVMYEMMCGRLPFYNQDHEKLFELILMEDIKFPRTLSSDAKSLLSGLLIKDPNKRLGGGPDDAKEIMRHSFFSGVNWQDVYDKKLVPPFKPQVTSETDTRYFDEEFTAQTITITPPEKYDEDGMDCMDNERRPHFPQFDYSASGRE
RAC-gamma serine/threonine-protein kinase (Homo sapiens), Q9Y243 [S472D], sequence (Q9Y243 whole entry S472D): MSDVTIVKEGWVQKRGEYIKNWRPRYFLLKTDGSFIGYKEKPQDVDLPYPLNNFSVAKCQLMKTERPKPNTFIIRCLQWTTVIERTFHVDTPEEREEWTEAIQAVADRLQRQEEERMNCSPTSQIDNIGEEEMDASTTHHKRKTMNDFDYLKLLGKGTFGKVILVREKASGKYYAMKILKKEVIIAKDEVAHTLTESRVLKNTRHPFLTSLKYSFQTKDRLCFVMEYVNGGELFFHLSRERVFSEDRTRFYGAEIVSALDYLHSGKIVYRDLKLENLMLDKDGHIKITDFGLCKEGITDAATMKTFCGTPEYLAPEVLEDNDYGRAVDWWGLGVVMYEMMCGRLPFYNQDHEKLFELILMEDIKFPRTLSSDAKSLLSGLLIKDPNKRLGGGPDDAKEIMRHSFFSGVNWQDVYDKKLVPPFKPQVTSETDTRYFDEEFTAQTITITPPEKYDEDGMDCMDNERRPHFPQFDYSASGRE

For the compound `O=C(C(CNC1CCCCC1)c1ccc(Cl)cc1)N1CCN(c2ncnc3sc4c(c23)CCC4)CC1` (stereo not given), the IC50 in the experiment with SMMC-7721 came out at 978 nM; with Hep 3B2, 294 nM; in the experiment with Huh-7 [2] it was 159 nM; in experiment [4], 51 nM; in the experiment on HepG2 it was 386 nM; in experiment [5], 45 nM. Besides, the Activity in the experiment listed under Homo sapiens was 1%; in [1] it was 11%; in experiment [3] it was 29%; in experiment [6], 51%.
For `CC(C)NCC(C(=O)N1CCN(c2ncnc3sc4c(c23)CCN(C)C4)CC1)c1ccc(F)cc1` (stereo not given), the Activity in the experiment filed under Homo sapiens turned out to be 88%; in [1] it was 87%; in [3], 97%; in [6], 111%.
The like results for `CC(C)NCC(C(=O)N1CCN(c2ncnc3sc4c(c23)CCN(C)C4)CC1)c1ccc(Br)cc1` (stereo not given) were, in that order, 69%, 72%, 88% and 86%.
On to `CN1CCc2c(sc3ncnc(N4CCN(C(=O)C(CNC5CCCC5)c5ccc(Cl)cc5)CC4)c23)C1` (stereo not given), for which the Activity turned out to be 82% in the experiment listed under Homo sapiens, 76% in [1], 82% in [3] and 81% in experiment [6].
Turning to `CC(C)NCC(C(=O)N1CCN(c2ncnc3sc4c(c23)CCOC4)CC1)c1ccc(Cl)cc1` (stereo not given), the Activity in the experiment listed under Homo sapiens amounted to 78%; in experiment [1], 77%; in experiment [3], 78%; in [6], 81%.
Turning to `CC(C)NCC(C(=O)N1CCN(c2ncnc3sc4c(c23)CCN(C2CC2)C4)CC1)c1ccc(Cl)cc1` (stereo not given), the Activity in the experiment filed under Homo sapiens turned out to be 77%; in experiment [1], 70%; in experiment [3], 92%; in experiment [6] it was 71%.
For `CCN1CCc2c(sc3ncnc(N4CCN(C(=O)C(CNC(C)C)c5ccc(Cl)cc5)CC4)c23)C1` (stereo not given), the Activity in the experiment listed under Homo sapiens worked out at 73%; in [1], 71%; in experiment [3], 87%; in experiment [6], 82%.
Take `CC(C)NCC(C(=O)N1CCN(c2ncnc3sc4c(c23)CCN(C)C4)CC1)c1ccc(Cl)cc1` (stereo not given): the Activity is 50% in the experiment listed under Homo sapiens, 69% in [1], 72% in [3] and 91% in experiment [6].
Turning to `CC(C)NC[C@@H](C(=O)N1CCN(c2ncnc3c2[C@H](C)C[C@H]3O)CC1)c1ccc(Cl)cc1` [IPATASERTIB], the IC50 in the experiment on SMMC-7721 amounted to 661 nM; in the experiment with Hep 3B2 it was 389 nM; in the experiment on Huh-7 [2], 167 nM; in experiment [4] it was 19 nM; in the experiment on HepG2, 268 nM. For the same compound, the outcome in the experiment on Huh-7 [7] and with Huh-7 [8] was Active.
With `CCNCC(C(=O)N1CCN(c2ncnc3sc4c(c23)CCN(C)C4)CC1)c1ccc(Cl)cc1` (stereo not given), the Activity came to 95% in the experiment listed under Homo sapiens, 74% in experiment [1], 91% in experiment [3] and 107% in experiment [6].
`CC(C)NCC(C(=O)N1CCN(c2ncnc3sc4c(c23)CCC4)CC1)c1ccc(Br)cc1` (stereo not given): the IC50 with SMMC-7721 came out at 521 nM; in the experiment with Hep 3B2, 228 nM; in the experiment with Huh-7 [2], 112 nM; in experiment [4], 39 nM; in the experiment on HepG2, 202 nM; in [5], 95 nM. Besides, the Activity is 1% in the experiment filed under Homo sapiens, 20% in [1], 23% in experiment [3] and 67% in experiment [6].
For the compound `COc1ccc(C(CNC(C)C)C(=O)N2CCN(c3ncnc4sc5c(c34)CCC5)CC2)cc1` (stereo not given), the Activity in the experiment filed under Homo sapiens stood at 18%; in experiment [1], 42%; in [3] it was 66%; in experiment [6] it was 86%.
The corresponding values for `CC(C)NCC(C(=O)N1CCN(c2ncnc3sc4c(c23)CCN(Cc2ccccc2)C4)CC1)c1ccc(Cl)cc1` (stereo not given) are 71%, 71%, 80% and 77%.
The corresponding values for `CN1CCc2c(sc3ncnc(N4CCN(C(=O)C(CNC5CCCCC5)c5ccc(Cl)cc5)CC4)c23)C1` (stereo not given) are 84%, 69%, 95% and 88%.
In the case of `CC(C)NCC(C(=O)N1CCN(c2ncnc3sc4c(c23)CCCC4)CC1)c1ccc(Cl)cc1` (stereo not given), the Activity in the experiment filed under Homo sapiens came out at 55%; in experiment [1], 63%; in [3] it was 78%; in [6] it was 72%.
In the case of `CC(C)NCC(C(=O)N1CCN(c2ncnc3sc4c(c23)CCC4)CC1)c1ccc(Cl)cc1` (stereo not given), the Activity came out at 11% in the experiment listed under Homo sapiens, 19% in experiment [1], 45% in [3] and 57% in experiment [6].
Regarding `CCNCC(C(=O)N1CCN(c2ncnc3sc4c(c23)CCC4)CC1)c1ccc(Cl)cc1` (stereo not given), the IC50 in the experiment on SMMC-7721 turned out to be 1250 nM; in the experiment on Hep 3B2, 541 nM; in the experiment on Huh-7 [2], 283 nM; in [4], 125 nM; in the experiment with HepG2, 580 nM; in [5] it was 101 nM. In addition, the Activity in the experiment filed under Homo sapiens stood at 1%; in experiment [1] it was 21%; in experiment [3], 31%; in [6] it was 58%.
For the compound `Cc1ccc(C(CNC(C)C)C(=O)N2CCN(c3ncnc4sc5c(c34)CCN(C)C5)CC2)cc1` (stereo not given), the Activity in the experiment listed under Homo sapiens turned out to be 78%; in experiment [1] it was 73%; in experiment [3], 90%; in experiment [6], 73%.
In the case of `CCCCNCC(C(=O)N1CCN(c2ncnc3sc4c(c23)CCN(C)C4)CC1)c1ccc(Cl)cc1` (stereo not given), the Activity in the experiment filed under Homo sapiens came out at 81%; in [1], 84%; in experiment [3] it was 81%; in experiment [6], 93%.
Take `CCCCNCC(C(=O)N1CCN(c2ncnc3sc4c(c23)CCC4)CC1)c1ccc(Cl)cc1` (stereo not given): the IC50 is 1350 nM in the experiment on SMMC-7721; 833 nM with Hep 3B2; 367 nM in the experiment on Huh-7 [2]; 166 nM in experiment [4]; 914 nM in the experiment on HepG2; 137 nM in experiment [5]. Further, the Activity in the experiment listed under Homo sapiens is 1%; in experiment [1] it was 15%; in [3], 37%; in [6] it was 56%.
Regarding `CC(C)NCC(C(=O)N1CCN(c2ncnc3sc4c(c23)CCC4)CC1)c1ccccc1Cl` (stereo not given), the Activity in the experiment listed under Homo sapiens is 88%; in experiment [1], 92%; in experiment [3] it was 95%; in [6], 101%.
The like results for `CC(C)NCC(C(=O)N1CCN(c2ncnc3sc4c(c23)CCN(C(=O)N(C)C)C4)CC1)c1ccc(Cl)cc1` (stereo not given) were, in that order, 86%, 87%, 80% and 95%.
Take `CC(C)NCC(C(=O)N1CCN(c2ncnc3sc4c(c23)CCC4)CC1)c1ccc(F)cc1` (stereo not given): the Activity in the experiment filed under Homo sapiens was 26%; in experiment [1], 45%; in [3], 77%; in experiment [6], 104%.
Turning to `CC(C)NCC(C(=O)N1CCN(c2ncnc3sc4c(c23)CCN(C)C4)CC1)c1ccccc1Cl` (stereo not given), the Activity in the experiment listed under Homo sapiens came out at 96%; in experiment [1], 76%; in [3], 86%; in experiment [6], 83%.
The like results for `CC(C)NCC(C(=O)N1CCN(c2ncnc3sc4c(c23)CCN(C(C)C)C4)CC1)c1ccc(Cl)cc1` (stereo not given) were, in that order, 76%, 78%, 84% and 81%.
Consider `CCCN1CCc2c(sc3ncnc(N4CCN(C(=O)C(CNC(C)C)c5ccc(Cl)cc5)CC4)c23)C1` (stereo not given), for which the Activity in the experiment filed under Homo sapiens was found to be 75%; in experiment [1], 79%; in experiment [3], 88%; in experiment [6], 89%.
For `COc1ccc(C(CNC(C)C)C(=O)N2CCN(c3ncnc4sc5c(c34)CCN(C)C5)CC2)cc1` (stereo not given), the Activity turned out to be 81% in the experiment listed under Homo sapiens, 76% in [1], 95% in [3] and 78% in experiment [6].
